Columns and labels:
[1] = target: Ephrin type-A receptor 2 (Homo sapiens) (UniProt P29317); assay: Competitive binding affinity to EPHA2 (unknown origin) at 10 uM in presence of ATP relative to control
Procedure, shortened: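 In vitro ATP-site competition binding assay, part of profiling against a diverse panel of 128 kinases. Each compound was tested at a single concentration of 10 µM. Kinome selectivity was summarized as S15 selectivity scores.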

[2] = target: Casein kinase I isoform gamma-2 (Homo sapiens) (UniProt P78368); assay: Competitive binding affinity to CSNK1G2 (unknown origin) at 10 uM in presence of ATP relative to control
Sequence of Casein kinase I isoform gamma-2 (Homo sapiens) (P78368 whole entry, looked up, canonical isoform): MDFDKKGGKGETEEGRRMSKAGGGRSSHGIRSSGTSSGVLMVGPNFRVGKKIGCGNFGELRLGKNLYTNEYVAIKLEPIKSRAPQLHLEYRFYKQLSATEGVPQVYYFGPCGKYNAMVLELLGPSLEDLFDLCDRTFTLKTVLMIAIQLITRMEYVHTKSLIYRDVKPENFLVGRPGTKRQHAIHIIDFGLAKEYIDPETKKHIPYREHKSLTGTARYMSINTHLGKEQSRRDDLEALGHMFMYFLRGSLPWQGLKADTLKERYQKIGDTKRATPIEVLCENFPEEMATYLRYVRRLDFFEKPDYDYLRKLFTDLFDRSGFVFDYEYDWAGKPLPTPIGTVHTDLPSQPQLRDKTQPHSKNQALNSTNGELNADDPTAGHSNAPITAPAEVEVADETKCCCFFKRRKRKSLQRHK

[3] = target: Casein kinase I isoform epsilon (Homo sapiens) (UniProt P49674); assay: Competitive binding affinity to CSNK1E (unknown origin) at 10 uM in presence of ATP relative to control
Sequence of Casein kinase I isoform epsilon (Homo sapiens) (P49674 whole entry, looked up, canonical isoform): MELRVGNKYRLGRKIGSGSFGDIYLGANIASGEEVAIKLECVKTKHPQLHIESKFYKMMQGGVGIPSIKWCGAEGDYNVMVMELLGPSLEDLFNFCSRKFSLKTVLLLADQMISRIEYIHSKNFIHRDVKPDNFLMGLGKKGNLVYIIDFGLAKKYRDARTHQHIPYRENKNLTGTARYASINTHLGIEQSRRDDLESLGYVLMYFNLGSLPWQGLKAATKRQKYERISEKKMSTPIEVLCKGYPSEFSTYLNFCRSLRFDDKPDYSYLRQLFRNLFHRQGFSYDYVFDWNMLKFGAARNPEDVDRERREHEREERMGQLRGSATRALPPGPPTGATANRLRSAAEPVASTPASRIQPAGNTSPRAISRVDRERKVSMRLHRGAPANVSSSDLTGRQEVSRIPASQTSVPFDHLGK

[4] = target: Dual specificity protein kinase CLK2 (Homo sapiens) (UniProt P49760); assay: Competitive binding affinity to CLK2 (unknown origin) at 10 uM in presence of ATP relative to control
Sequence of Dual specificity protein kinase CLK2 (Homo sapiens) (P49760 whole entry, looked up): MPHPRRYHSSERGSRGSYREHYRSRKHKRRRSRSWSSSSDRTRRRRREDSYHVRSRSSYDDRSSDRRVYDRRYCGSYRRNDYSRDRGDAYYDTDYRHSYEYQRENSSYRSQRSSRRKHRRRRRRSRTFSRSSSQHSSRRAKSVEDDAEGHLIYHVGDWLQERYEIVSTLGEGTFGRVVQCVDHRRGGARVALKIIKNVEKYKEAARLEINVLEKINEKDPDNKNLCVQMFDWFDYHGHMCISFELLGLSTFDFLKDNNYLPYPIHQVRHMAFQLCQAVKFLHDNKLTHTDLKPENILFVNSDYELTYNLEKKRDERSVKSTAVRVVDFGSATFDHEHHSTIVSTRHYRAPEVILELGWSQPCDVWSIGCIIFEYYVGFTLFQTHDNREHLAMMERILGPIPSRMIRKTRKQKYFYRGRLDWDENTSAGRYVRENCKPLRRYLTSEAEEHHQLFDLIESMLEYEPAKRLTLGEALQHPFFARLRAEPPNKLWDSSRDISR
Procedure, shortened: (§1)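 In vitro ATP-site competition binding assay across a diverse panel of 128 kinases, with each compound tested at a single concentration. Kinase binding is expressed relative to control.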

[5] = target: Tyrosine-protein kinase ABL2 (Homo sapiens) (UniProt P42684); assay: Competitive binding affinity to ABL2 (unknown origin) at 10 uM in presence of ATP relative to control
Sequence of Tyrosine-protein kinase ABL2 (Homo sapiens) (P42684 whole entry): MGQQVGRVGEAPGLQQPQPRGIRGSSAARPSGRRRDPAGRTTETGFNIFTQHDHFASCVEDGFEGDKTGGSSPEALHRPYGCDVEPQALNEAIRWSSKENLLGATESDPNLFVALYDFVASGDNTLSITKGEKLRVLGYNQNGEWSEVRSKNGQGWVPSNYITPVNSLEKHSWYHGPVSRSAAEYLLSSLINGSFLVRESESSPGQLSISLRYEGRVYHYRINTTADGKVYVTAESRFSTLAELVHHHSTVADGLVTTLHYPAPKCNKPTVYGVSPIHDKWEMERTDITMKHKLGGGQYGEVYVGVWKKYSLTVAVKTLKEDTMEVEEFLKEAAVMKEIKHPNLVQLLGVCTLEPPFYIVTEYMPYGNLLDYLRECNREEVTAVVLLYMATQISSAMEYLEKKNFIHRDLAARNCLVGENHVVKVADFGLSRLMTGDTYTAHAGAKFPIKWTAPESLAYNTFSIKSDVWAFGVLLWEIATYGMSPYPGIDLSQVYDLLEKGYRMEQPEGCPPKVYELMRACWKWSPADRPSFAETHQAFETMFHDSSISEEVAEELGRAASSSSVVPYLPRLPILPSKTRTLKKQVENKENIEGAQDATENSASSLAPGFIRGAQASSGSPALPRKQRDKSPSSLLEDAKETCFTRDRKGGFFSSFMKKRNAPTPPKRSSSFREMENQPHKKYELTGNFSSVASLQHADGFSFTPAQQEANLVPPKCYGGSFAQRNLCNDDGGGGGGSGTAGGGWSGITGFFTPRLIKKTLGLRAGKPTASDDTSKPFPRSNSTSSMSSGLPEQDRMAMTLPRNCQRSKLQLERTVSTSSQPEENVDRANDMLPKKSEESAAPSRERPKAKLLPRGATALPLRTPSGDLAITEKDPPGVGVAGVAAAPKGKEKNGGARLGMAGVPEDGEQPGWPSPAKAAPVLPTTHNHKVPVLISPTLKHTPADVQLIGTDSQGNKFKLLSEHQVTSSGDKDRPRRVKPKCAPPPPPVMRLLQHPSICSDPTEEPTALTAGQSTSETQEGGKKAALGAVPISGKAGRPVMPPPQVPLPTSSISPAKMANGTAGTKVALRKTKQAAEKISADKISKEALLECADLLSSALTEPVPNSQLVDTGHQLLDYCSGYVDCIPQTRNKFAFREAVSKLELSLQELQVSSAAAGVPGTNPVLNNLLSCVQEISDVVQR

[6] = target: T1, Serine/threonine-protein kinase 36 (Homo sapiens) (UniProt Q9NRP7); assay: Competitive binding affinity to STK36 (unknown origin) at 10 uM in presence of ATP relative to control; procedure, shortened: as §1
T1 sequence (whole entry): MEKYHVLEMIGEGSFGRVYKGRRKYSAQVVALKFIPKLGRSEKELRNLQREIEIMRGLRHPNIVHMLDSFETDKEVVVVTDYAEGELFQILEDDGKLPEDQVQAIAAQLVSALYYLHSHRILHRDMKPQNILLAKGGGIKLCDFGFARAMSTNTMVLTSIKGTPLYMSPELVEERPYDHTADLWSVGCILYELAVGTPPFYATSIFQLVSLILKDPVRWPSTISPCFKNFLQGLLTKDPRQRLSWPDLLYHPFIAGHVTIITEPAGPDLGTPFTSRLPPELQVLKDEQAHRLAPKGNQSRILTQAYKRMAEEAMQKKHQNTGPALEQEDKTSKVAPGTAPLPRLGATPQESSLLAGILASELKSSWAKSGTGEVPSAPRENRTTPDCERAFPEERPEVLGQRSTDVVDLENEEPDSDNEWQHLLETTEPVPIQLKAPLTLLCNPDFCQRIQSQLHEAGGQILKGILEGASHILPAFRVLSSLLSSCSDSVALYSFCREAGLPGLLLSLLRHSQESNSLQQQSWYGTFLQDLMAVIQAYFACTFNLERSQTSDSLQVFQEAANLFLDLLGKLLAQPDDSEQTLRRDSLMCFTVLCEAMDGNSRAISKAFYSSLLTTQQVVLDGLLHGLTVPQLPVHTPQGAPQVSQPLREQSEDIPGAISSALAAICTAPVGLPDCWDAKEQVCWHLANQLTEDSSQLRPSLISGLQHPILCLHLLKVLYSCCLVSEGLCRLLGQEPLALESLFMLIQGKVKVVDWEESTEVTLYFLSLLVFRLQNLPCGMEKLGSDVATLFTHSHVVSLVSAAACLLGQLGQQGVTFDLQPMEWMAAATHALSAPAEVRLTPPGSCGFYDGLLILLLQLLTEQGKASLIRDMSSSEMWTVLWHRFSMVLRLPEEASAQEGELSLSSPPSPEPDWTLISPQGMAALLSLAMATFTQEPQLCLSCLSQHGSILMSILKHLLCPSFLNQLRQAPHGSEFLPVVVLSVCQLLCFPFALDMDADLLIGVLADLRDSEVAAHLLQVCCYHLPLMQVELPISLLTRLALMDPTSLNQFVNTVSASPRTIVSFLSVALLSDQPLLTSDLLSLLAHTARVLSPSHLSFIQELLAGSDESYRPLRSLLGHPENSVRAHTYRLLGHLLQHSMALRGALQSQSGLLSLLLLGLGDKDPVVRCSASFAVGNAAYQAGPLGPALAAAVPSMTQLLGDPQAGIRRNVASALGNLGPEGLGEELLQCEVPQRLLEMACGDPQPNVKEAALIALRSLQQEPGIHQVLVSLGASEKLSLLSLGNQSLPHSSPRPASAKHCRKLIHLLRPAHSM

[7] = target: Receptor-interacting serine/threonine-protein kinase 2 (Homo sapiens) (UniProt O43353); assay: Competitive binding affinity to RIPK2 (unknown origin) at 10 uM in presence of ATP relative to control
Sequence of Receptor-interacting serine/threonine-protein kinase 2 (Homo sapiens) (O43353 whole entry): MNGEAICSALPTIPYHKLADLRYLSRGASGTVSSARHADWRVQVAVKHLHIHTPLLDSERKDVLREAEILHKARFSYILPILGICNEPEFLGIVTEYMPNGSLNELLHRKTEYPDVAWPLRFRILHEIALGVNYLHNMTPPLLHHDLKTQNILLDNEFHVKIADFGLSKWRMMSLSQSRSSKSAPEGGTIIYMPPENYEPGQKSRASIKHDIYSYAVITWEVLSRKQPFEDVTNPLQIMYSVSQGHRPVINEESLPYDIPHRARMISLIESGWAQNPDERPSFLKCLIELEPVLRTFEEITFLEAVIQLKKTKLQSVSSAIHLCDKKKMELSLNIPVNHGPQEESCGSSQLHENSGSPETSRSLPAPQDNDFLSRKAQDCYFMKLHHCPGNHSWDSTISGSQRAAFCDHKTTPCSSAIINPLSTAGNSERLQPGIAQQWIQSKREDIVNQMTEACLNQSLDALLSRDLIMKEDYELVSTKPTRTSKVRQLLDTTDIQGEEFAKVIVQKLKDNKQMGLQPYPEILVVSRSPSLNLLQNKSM
Procedure, shortened: (§2)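 In vitro ATP-site competition binding assay across a diverse panel of 128 kinases, with compound tested at a single concentration. Kinase selectivity scores (S15) were calculated from the panel profiles.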

[8] = target: Cyclin-dependent kinase 16 (Homo sapiens) (UniProt Q00536); assay: Competitive binding affinity to PCTK1 (unknown origin) at 10 uM in presence of ATP relative to control; procedure, shortened: as §2
Sequence of Cyclin-dependent kinase 16 (Homo sapiens) (Q00536 whole entry): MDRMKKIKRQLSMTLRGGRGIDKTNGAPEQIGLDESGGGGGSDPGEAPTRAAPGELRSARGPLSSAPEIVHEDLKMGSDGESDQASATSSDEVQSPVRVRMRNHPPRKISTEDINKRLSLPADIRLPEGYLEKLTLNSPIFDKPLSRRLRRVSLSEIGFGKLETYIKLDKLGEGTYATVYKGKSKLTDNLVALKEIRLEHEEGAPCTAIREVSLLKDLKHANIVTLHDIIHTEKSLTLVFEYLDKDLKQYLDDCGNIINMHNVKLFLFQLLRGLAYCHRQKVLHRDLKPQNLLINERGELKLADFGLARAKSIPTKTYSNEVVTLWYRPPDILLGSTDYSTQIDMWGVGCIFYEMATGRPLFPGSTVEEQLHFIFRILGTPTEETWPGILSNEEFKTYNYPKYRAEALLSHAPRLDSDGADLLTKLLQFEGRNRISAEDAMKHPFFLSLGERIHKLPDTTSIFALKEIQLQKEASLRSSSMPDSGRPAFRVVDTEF

[9] = target: T2, Serine/threonine-protein kinase Nek2 (Homo sapiens) (UniProt P51955); assay: Competitive binding affinity to NEK2 (unknown origin) at 10 uM in presence of ATP relative to control; procedure, shortened: as §2
T2 sequence (whole entry): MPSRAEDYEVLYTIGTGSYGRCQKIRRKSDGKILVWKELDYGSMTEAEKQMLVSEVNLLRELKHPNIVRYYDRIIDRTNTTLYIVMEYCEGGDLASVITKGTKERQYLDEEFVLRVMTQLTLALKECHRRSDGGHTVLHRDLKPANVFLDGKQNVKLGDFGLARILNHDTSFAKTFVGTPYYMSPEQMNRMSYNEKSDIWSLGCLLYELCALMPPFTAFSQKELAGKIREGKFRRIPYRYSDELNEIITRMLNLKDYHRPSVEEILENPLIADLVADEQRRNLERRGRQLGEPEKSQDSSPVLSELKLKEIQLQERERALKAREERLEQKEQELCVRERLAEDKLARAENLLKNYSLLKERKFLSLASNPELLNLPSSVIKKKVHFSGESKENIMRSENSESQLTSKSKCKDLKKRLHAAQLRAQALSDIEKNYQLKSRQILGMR

[10] = target: Mitogen-activated protein kinase 10 (Homo sapiens, UniProt P53779); assay: Competitive binding affinity to JNK3 (unknown origin) at 10 uM in presence of ATP relative to control; procedure, shortened: as §1
Sequence of Mitogen-activated protein kinase 10 (P53779 whole entry): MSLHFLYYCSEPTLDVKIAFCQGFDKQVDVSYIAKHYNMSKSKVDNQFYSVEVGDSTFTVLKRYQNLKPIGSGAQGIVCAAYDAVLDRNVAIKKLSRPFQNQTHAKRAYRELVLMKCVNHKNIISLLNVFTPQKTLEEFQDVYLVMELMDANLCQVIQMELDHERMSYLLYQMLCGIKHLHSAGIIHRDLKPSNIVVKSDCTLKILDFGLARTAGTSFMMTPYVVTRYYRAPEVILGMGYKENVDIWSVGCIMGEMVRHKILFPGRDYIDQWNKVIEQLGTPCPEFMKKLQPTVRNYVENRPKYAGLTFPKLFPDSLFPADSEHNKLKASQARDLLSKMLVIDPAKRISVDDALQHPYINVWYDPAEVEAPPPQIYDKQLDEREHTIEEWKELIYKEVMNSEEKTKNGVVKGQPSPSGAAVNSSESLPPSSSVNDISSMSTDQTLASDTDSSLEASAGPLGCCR

Sequence of Ephrin type-A receptor 2 (Homo sapiens) (P29317 whole entry): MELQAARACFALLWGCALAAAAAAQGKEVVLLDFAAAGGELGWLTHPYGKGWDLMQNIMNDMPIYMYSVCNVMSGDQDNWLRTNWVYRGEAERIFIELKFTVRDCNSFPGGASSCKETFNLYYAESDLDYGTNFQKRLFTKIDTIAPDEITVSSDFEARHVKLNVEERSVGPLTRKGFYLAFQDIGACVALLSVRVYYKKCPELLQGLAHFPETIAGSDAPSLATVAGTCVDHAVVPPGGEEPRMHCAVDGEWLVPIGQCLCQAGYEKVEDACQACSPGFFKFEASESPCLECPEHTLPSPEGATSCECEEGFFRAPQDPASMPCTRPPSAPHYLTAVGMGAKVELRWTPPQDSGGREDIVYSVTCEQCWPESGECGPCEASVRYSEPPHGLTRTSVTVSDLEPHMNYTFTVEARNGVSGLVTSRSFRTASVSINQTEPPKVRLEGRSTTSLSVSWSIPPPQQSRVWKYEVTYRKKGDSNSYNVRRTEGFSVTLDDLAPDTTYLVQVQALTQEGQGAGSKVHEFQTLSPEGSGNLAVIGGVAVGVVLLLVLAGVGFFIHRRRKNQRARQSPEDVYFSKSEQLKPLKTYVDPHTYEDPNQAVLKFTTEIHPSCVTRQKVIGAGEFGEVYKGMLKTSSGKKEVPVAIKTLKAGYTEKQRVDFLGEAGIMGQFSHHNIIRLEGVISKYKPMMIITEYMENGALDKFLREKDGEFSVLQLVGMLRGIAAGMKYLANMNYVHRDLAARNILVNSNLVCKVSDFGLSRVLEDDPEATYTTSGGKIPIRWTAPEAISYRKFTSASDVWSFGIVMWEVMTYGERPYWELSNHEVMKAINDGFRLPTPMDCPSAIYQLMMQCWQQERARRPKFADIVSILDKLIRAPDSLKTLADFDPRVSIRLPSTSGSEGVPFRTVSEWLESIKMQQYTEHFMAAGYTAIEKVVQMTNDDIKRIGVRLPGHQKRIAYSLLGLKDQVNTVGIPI

Compound	inhibition [1] [%]	inhibition [2] [%]	inhibition [3] [%]	inhibition [4] [%]	inhibition [5] [%]	inhibition [6] [%]	inhibition [7] [%]	inhibition [8] [%]	inhibition [9] [%]	inhibition [10] [%]
O[C@H]1CC[C@H](Nc2nccc(-n3nnc4ccccc43)n2)CC1	< 50	50	100	99	< 50	96	66	100	< 50	100
CS(=O)(=O)CCCOc1cccc2c1ccn2-c1ccnc(N[C@H]2CC[C@H](C(=O)N3CCC(O)CC3)CC2)n1										> 85
O[C@H]1CC[C@H](Nc2nccc(-n3ncc4ccccc43)n2)CC1	< 50	< 50	94	99	< 50	97	< 50	99	< 50	100
O[C@H]1CC[C@H](Nc2nccc(-c3n[nH]c4ccccc34)n2)CC1	< 50	74	100	95	< 50	99	< 50	100	< 50	100
O[C@H]1CC[C@H](Nc2nccc(-n3ccc4ccccc43)n2)CC1	< 50	< 50	85	97	< 50	84	< 50	99	< 50	100
O=C([C@H]1CC[C@H](Nc2nccc(-n3nnc4ccccc43)n2)CC1)N1CCOCC1	< 50	76	95	94	< 50	95	< 50	91	< 50	100
N[C@H]1CC[C@H](Nc2nccc(-n3nnc4ccccc43)n2)CC1	< 50	100	100	100	89	100	< 50	100	< 50	100
